Measurements gathered from unrelated publications.
Lines come from different studies, so protocols differ.
Observed: enzyme activity
Action: inhibitor
RET: Proto-oncogene tyrosine-protein kinase receptor Ret (RET, Homo sapiens, UniProt P07949)
RET Y791F: Proto-oncogene tyrosine-protein kinase receptor Ret (RET, Homo sapiens, UniProt P07949, Y791F)

`CNCc1ccc(-c2cc(-c3nc(-c4ccc(S(=O)(=O)C(C)C)cc4)cnc3N)on2)cc1` gave an inhibition of 22% (RET; 0.4 µM).
With `COc1cc2nccc(Oc3ccc(NC(=O)c4c5n(n(-c6ccc(F)cc6)c4=O)CCCC5)cc3)c2cc1OC` the inhibition was 15% (RET; 0.1 µM).
For `CC/C(=N\NC(=O)NCc1cccc(O)c1)c1ccc(O)c(C)c1O`, the inhibition was 0.2% (RET; 0.1 µM).
The inhibition of `COc1cc2ncnc(Nc3ccc(Oc4ccccc4)cc3C)c2cc1OC` is reported as 34% (RET; 1 µM).
For `COc1cc(-c2cc(-c3ccc(N4CCNCC4)cc3)cnc2N)cc(OC)c1OC`, the inhibition was 3% (RET Y791F; 0.1 µM).
With `CNC(=O)c1cc2c(Oc3ccc(NC(=O)C4(C(=O)Nc5ccc(F)cc5)CC4)cc3)ccnc2cc1OC` the inhibition was 98% (RET; radiometric; 1 µM).
The inhibition of `C=CC(=O)Nc1cc(Nc2nccc(Nc3cc(Cl)c(F)cc3C(C)(C)O)n2)c(OC)cc1N1CC[C@@H](N(C)C)C1` is reported as 8% (Proto-oncogene tyrosine-protein kinase receptor Ret (RET, Homo sapiens, UniProt P07949, V804L); 1 µM).
The inhibition of `COc1cc2ncnc(Nc3ccc(Oc4ccccc4)c(C)c3C)c2cc1OC` is reported as 31% (RET Y791F; 1 µM).
With `CCCS(=O)(=O)Nc1ccc(F)c(C(=O)c2c[nH]c3ncc(-c4ccc(Cl)cc4)cc23)c1F` the inhibition was < 10% (RET; 1 µM).
